Assay [1] concerns Hepatocyte. As to the kind of experiment: Inhibition of glucose production in cAMP and Dex pre-treated C57BLKS rat Primary hepatocytes incubated for 3 hrs by glucose assay kit method. It is filed as functional, cell-based. A digest of the protocol:
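Rat primary hepatocytes cultured overnight in DMEM/10% FBS, then pretreated with compounds for 3 h in fresh medium. Switched to glucose-free DMEM with 2 mM sodium pyruvate, 20 mM sodium lactate and compound for 3 h. Medium glucose measured with a kit and normalized to BCA protein. Pathological arm adds 1 µM dexamethasone plus 200 µM cAMP for 3 h. Means ± SEM, n=4.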

In assay [2] the test system is Hepatocyte. Kind of assay: Inhibition of lipid accumulation in C57BLKS rat Primary hepatocytes assessed as reduction in insulin and glucose-induced TG level at 10 uM incubated for 24 hrs. It is filed as functional, cell-based. A digest of the protocol: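 After overnight culture in DMEM, rat primary hepatocytes pretreated with compounds, then held in 25 mM glucose plus 500 nM insulin for 24 h to induce lipid accumulation. Triglyceride and total cholesterol measured with assay kits and normalized to BCA protein. Means ± SEM of four independent experiments.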

Active and inactive are the calls of the source. The calls are words filed in the database; no cut-off is given here.

On to `CCOC(=O)C(C)(C)Oc1ccc(F)c(/C=C/[N+](=O)[O-])c1`, for which the inhibition entry in the assay on Hepatocyte [1] is “Dose-dependent effect”. The inhibition result in the assay with Hepatocyte [2] is “Active”.

Values taken from ChEMBL document CHEMBL4311987, “Discovery of novel allosteric site and covalent inhibitors of FBPase with potent hypoglycemic effects” (Eur J Med Chem, 2019).
